Test results from ChEMBL document CHEMBL1142037, “Cyclization-activated prodrugs. Synthesis, reactivity and toxicity of dipeptide esters of paracetamol” (Bioorg Med Chem Lett, 2005).

Assays:
[1] = Half life required for the release of paracetamol; type: ADME
[2] = Relative rate constant for release of paracetamol was determined; type: ADME
[3] = Rate constant for release of paracetamol was determined; type: ADME
Mus musculus = species: Mus musculus; assay: Effect on glutathione levels in mice; type: functional
In short: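 Male BALB/c mice (17–21 g, 5 weeks old), four per group, given a single ip dose of 3.3 mmol/kg in 30% propyleneglycol. Controls received vehicle ip. Livers were taken 2 h after dosing and kept on ice. Reduced glutathione in liver homogenate was measured at once with DTNB and reported as µmol/g tissue.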

Compound	T1/2 [1]	Krelative [2]	K obs [3]	Glutathione levels (Mus musculus)
CC(=O)Nc1ccc(OC(=O)CNC(=O)[C@@H]2CCCN2)cc1.O=C(O)C(F)(F)F	2 min	0.41	0.0059 s⁻¹	–
CC(=O)Nc1ccc(OC(=O)CNC(=O)[C@@H](N)Cc2ccccc2)cc1.O=C(O)C(F)(F)F	14 min	0.06	0.000821 s⁻¹	2.68 umol/g tissue
CC(=O)Nc1ccc(OC(=O)[C@@H](NC(=O)CN)C(C)C)cc1.O=C(O)C(F)(F)F	20 min	0.04	0.00057 s⁻¹	–
CC(=O)Nc1ccc(OC(=O)[C@H](C)NC(=O)CN)cc1.O=C(O)C(F)(F)F	0.9 min	0.94	0.0134 s⁻¹	–
CC(=O)Nc1ccc(OC(=O)[C@@H]2CCCN2C(=O)CN)cc1.O=C(O)C(F)(F)F	–	–	Too fast to be monitored	–
CC(=O)Nc1ccc(OC(=O)[C@H](Cc2ccccc2)NC(=O)CN)cc1.O=C(O)C(F)(F)F	2 min	0.4	0.00564 s⁻¹	3.74 umol/g tissue

Continued, in another order:

T1/2 [1]	Krelative [2]	K obs [3]	Compound	Glutathione levels (Mus musculus)
16 min	0.05	0.00071 s⁻¹	CC(=O)Nc1ccc(OC(=O)CNC(=O)[C@@H](N)C(C)C)cc1.O=C(O)C(F)(F)F	3.87 umol/g tissue
–	–	Too fast to be monitored	CC(=O)Nc1ccc(OC(=O)CN(C)C(=O)CN)cc1.O=C(O)C(F)(F)F	–
0.8 min	1	0.0143 s⁻¹	CC(=O)Nc1ccc(OC(=O)CNC(=O)CN)cc1.O=C(O)C(F)(F)F	–
–	–	Too fast to be monitored	CNCC(=O)NCC(=O)Oc1ccc(NC(C)=O)cc1.O=C(O)C(F)(F)F	–
3 min	0.24	0.0034 s⁻¹	CC(=O)Nc1ccc(OC(=O)CNC(=O)[C@H](C)N)cc1.O=C(O)C(F)(F)F	–
